Laboratory results from ChEMBL document CHEMBL3352570, “ST7612AA1, a thioacetate-ω(γ-lactam carboxamide) derivative selected from a novel generation of oral HDAC inhibitors” (J Med Chem, 2014).
One block for each molecule: values may come before it. The source made the active and inactive calls. The calls are words filed in the database; no cut-off is given here.

Experiments:
[1] = Solubility of the compound in water; type: physicochemical
NCI-H460 = assay: Cytotoxicity against human NCI-H460 cells after 24 hrs by SRB assay; type: functional, cell-based; conditions: NCI-H460, 24 h
In short: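 NCI-H460 cells were grown in RPMI-1640 with L-glutamine, 10% heat-inactivated FCS and 50 μg/mL gentamicin. Cells were seeded at about 10% confluence and allowed to recover for 24 h. They were exposed to varying concentrations for 24 h, washed, then cultured a further 48 h. Surviving cells were measured by SRB. IC50 is the 50% reduction in cell number versus vehicle, from dose–response curve fitting; means of at least three experiments.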

[2] = Cytotoxicity against human HCT116 cells after 24 hrs by SRB assay; type: functional, cell-based; conditions: HCT-116, 24 h
In short: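 HCT116 cells were cultured in McCoy's 5A with L-glutamine, 10% heat-inactivated FCS and 50 μg/mL gentamicin. After seeding at about 10% confluence and a 24 h recovery, they received drug for 24 h. Drug was washed out and cells were incubated 48 h more before SRB staining. IC50 is the 50% cell-number reduction versus vehicle, from fitted dose–response curves; means of at least two experiments.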

Histone deacetylase [3] = assay: Inhibition of HDAC-mediated tubulin deacetylation in human NCI-H460 cells after 3 hrs by Western blot analysis; type: cell-based
In short: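 Cells (NCI-H460) were treated for 3 h with graded concentrations. The cytoplasmic fraction was collected after HNB/1% NP-40 lysis and centrifugation of nuclei at 2000g. This fraction was resolved by SDS-PAGE and probed for acetylated α-tubulin against α-tubulin and β-actin. Bands were detected by ECL and quantified by densitometry after normalization; IC50 fitted; means of at least two experiments.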

Histone deacetylase [4] = assay: Inhibition of HDAC-mediated histone H4 deacetylation in human NCI-H460 cells after 3 hrs by Western blot analysis; type: cell-based
In short: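 NCI-H460 cells were plated the day before and treated 3 h across a dose range. Cells were washed with DPBS containing 5 mM NaB and lysed in HNB buffer with 1% NP-40. Histones were acid-extracted from nuclei with 0.4 equiv/L H2SO4 and precipitated with acetone. Blots were probed for acetyl-H4 against total H4. Read-out was ECL and densitometry after normalization; IC50 fitted; means of at least two experiments.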

Histone deacetylase 3 = Histone deacetylase 3 (Homo sapiens, UniProt O15379); assay: Inhibition of HDAC3 (unknown origin) using fluorogenic tetrapeptide RHKK(Ac) substrate by fluorescence assay
Histone deacetylase 1 [5] = biological target: T1, Histone deacetylase 1 (Homo sapiens, UniProt Q13547); assay: Inhibition of HDAC1 (unknown origin) using fluorogenic tetrapeptide RHKK(Ac) substrate at <50 uM by fluorescence assay
In short: (§1)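 Fluorogenic assay with the tetrapeptide RHKK(Ac) substrate (p53 residues 379–382) at 50 μM.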

[6] = biological target: T2, Polyamine deacetylase HDAC10 (Homo sapiens) (UniProt Q969S8); assay: Inhibition of HDAC10 (unknown origin) using fluorogenic tetrapeptide RHKK(Ac) substrate at <50 uM by fluorescence assay; in short: as §1
T2 sequence (whole entry): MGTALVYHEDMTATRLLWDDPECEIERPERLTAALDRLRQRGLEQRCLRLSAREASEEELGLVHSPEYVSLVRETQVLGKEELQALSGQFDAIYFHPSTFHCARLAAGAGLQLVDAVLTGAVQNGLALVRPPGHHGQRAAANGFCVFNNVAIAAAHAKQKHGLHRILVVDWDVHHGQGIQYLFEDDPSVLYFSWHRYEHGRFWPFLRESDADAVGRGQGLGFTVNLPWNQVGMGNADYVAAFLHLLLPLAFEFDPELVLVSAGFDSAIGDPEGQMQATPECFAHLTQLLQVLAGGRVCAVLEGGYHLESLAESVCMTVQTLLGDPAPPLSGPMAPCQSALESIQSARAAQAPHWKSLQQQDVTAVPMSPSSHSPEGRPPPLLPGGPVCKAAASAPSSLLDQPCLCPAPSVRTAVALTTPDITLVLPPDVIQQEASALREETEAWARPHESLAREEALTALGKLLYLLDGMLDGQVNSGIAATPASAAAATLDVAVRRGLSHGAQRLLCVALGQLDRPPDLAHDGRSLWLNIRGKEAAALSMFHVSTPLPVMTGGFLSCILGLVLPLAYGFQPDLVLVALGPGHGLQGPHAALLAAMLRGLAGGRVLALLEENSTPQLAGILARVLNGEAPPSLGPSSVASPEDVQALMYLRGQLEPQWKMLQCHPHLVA

Histone deacetylase 2 = Histone deacetylase 2 (Homo sapiens, UniProt Q92769); assay: Inhibition of HDAC2 (unknown origin) using fluorogenic tetrapeptide RHKK(Ac) substrate at <50 uM by fluorescence assay; in short: as §1
Histone deacetylase 11 = biological target: T3, Histone deacetylase 11 (Homo sapiens, UniProt Q96DB2); assay: Inhibition of HDAC11 (unknown origin) using fluorogenic tetrapeptide RHKK(Ac) substrate by fluorescence assay
T3 sequence (Q96DB2 whole entry): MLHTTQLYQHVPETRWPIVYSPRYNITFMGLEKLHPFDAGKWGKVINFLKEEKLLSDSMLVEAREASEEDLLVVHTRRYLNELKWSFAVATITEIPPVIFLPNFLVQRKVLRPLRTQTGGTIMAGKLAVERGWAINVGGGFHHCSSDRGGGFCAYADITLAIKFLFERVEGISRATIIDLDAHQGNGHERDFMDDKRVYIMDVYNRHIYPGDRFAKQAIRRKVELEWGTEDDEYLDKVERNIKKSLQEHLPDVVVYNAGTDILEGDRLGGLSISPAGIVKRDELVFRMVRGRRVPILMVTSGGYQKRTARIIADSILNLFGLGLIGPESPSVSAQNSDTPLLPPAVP

[7] = biological target: T4, Histone deacetylase 8 (Homo sapiens) (UniProt Q9BY41); assay: Inhibition of HDAC8 (unknown origin) using fluorogenic tetrapeptide RHK(Ac)K(Ac) substrate at <50 uM by fluorescence assay
T4 sequence (whole entry): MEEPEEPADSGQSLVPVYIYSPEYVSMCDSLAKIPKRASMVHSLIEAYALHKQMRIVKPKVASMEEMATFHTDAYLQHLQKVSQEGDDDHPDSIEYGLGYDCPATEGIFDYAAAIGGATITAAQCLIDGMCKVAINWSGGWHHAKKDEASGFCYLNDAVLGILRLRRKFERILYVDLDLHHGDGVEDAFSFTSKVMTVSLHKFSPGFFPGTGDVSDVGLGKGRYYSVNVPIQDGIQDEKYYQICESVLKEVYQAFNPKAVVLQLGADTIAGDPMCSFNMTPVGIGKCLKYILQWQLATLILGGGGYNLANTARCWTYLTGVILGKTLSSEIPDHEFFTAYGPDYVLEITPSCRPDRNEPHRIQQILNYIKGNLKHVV
In short: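 The HDAC8 assay used the diacetylated fluorogenic substrate RHK(Ac)K(Ac) at 50 μM.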

[8] = biological target: T5, Protein deacetylase HDAC6 (Homo sapiens, UniProt Q9UBN7); assay: Inhibition of HDAC6 (unknown origin) using fluorogenic tetrapeptide RHKK(Ac) substrate by fluorescence assay
T5 sequence (Q9UBN7 whole entry): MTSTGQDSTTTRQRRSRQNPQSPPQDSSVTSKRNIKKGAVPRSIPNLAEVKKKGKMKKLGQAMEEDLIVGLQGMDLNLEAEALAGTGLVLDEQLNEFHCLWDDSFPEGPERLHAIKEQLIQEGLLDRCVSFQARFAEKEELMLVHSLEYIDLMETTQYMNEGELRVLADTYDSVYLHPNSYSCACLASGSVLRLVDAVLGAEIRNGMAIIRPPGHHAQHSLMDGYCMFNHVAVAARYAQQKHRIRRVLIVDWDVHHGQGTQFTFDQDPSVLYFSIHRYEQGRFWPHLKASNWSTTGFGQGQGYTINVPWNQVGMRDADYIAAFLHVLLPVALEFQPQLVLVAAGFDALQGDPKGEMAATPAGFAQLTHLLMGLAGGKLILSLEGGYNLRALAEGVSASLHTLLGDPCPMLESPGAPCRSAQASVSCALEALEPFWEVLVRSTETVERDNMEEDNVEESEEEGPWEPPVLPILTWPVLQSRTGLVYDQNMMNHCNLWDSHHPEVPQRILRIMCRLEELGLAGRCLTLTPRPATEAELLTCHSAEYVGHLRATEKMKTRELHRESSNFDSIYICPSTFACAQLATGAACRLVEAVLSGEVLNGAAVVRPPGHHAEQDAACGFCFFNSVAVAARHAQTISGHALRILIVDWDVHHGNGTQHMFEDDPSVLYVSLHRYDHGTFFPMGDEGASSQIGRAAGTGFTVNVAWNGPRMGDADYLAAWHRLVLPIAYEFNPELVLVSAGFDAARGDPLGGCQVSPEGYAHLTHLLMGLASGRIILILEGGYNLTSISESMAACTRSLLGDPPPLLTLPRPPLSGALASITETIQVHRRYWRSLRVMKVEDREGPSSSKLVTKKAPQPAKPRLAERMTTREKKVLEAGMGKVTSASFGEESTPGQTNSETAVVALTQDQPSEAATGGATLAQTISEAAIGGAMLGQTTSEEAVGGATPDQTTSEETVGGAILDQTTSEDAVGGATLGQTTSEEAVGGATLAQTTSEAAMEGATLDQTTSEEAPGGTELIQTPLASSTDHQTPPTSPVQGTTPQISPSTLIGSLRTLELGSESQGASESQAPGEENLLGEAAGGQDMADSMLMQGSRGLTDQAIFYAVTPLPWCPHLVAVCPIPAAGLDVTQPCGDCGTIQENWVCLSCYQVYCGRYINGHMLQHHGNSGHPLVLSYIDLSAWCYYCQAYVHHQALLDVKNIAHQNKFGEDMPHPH

[9] = biological target: T6, Polyamine deacetylase HDAC10 (Homo sapiens, UniProt Q969S8); assay: Inhibition of HDAC10 (unknown origin) using fluorogenic tetrapeptide RHKK(Ac) substrate by fluorescence assay
T6 sequence (Q969S8 whole entry): T2 sequence (whole entry)

Histone deacetylase 8 = biological target: T7, Histone deacetylase 8 (Homo sapiens, UniProt Q9BY41); assay: Inhibition of HDAC8 (unknown origin) using fluorogenic tetrapeptide RHK(Ac)K(Ac) substrate by fluorescence assay
T7 sequence (Q9BY41 whole entry): T4 sequence (whole entry)

Histone deacetylase 1 [10] = biological target: T1, Histone deacetylase 1; assay: Inhibition of HDAC1 (unknown origin) using fluorogenic tetrapeptide RHKK(Ac) substrate by fluorescence assay

T1 sequence (Q13547 whole entry, the tested form may be a part): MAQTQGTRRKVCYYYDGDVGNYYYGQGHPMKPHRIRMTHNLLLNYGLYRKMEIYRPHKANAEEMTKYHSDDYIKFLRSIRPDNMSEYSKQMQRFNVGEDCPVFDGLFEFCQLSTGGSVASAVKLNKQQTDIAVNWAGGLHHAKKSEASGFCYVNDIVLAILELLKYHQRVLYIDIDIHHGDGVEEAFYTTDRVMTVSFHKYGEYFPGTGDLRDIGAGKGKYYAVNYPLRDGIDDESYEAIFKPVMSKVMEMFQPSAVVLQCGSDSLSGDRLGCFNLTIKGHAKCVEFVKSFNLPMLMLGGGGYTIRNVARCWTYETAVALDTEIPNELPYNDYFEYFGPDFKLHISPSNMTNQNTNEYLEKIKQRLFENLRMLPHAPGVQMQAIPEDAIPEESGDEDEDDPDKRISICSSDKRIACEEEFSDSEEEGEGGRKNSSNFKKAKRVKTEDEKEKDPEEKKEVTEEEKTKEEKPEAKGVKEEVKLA
Chain of Histone deacetylase 2 (Q92769 whole entry): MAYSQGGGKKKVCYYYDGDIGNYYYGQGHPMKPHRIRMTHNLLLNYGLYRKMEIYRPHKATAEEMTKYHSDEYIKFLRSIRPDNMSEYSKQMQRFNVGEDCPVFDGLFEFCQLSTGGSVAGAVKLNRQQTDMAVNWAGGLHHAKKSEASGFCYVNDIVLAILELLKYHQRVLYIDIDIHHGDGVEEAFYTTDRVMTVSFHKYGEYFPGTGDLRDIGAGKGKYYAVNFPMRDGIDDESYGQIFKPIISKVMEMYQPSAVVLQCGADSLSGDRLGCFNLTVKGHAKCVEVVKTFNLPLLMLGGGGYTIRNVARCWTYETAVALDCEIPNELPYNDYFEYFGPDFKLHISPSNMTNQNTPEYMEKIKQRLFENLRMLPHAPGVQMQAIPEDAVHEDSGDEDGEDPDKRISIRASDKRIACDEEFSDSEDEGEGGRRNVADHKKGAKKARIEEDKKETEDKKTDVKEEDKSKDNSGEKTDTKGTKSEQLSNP
Chain of Histone deacetylase 3 (O15379 whole entry): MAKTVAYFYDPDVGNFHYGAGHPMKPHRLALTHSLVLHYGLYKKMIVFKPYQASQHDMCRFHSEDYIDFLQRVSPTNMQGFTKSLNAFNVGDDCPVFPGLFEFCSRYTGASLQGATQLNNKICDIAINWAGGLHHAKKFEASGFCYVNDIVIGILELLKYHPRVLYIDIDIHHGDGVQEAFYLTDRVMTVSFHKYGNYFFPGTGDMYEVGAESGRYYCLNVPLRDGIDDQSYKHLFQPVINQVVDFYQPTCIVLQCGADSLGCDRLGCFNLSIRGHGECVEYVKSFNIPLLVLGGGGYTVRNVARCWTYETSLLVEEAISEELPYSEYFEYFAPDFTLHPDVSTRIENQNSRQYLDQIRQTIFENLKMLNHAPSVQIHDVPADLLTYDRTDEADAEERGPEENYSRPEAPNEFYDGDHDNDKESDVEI

Structure (SMILES): CCOC(=O)SCCCCCCC(=O)Nc1ccccc1
solubility [1]: > 1000 µg/mL

Structure (SMILES): CC(=O)SCCCCC[C@H](NC(=O)[C@@H]1CCCC(=O)N1)C(=O)Nc1cccc(C)c1
IC50 (NCI-H460): 60 nM

Structure (SMILES): CC(=O)SCCCCC[C@H](NC(=O)[C@H]1CCCC(=O)N1)C(=O)Nc1ccccc1
IC50 (NCI-H460): 100 nM

Structure (SMILES): CC(C)C(=O)SCCCCCCC(=O)Nc1ccccc1
solubility [1]: > 1000 µg/mL

Structure (SMILES): CC(=O)SCCCCCCC(=O)Nc1ccccc1
solubility [1]: > 1000 µg/mL

Further lines, with some results ahead:

IC50 (Histone deacetylase [3]): 0.05 µM
IC50 (Histone deacetylase [4]): 0.031 µM
Structure (SMILES): CC(=O)SCCCCC[C@H](NC(=O)[C@@H]1CC(=O)N1)C(=O)Nc1ccccc1
IC50 (NCI-H460): 50 nM
IC50 [2]: 86 nM

IC50 (Histone deacetylase 3): 17.1 µM
inhibition (Histone deacetylase 1 [5]): inactive
inhibition [6]: inactive
inhibition (Histone deacetylase 2): inactive
IC50 (Histone deacetylase 11): 14.2 µM
inhibition [7]: inactive
IC50 [8]: 9.38 µM
Structure (SMILES): O=C1CCC[C@@H](C(=O)N[C@H](CCCCCS)C(=O)Nc2ccccc2)N1

IC50 (Histone deacetylase 3): 6.33 µM
IC50 [9]: 6 µM
inhibition (Histone deacetylase 2): inactive
IC50 (Histone deacetylase 11): 0.293 µM
IC50 (Histone deacetylase 8): 2230 nM
IC50 (Histone deacetylase 1 [10]): 2900 nM
IC50 [8]: 0.582 µM
Structure (SMILES): O=C1CCC[C@@H](C(=O)N[C@@H](CCCCCS)C(=O)N2CCc3ccccc3C2)N1

IC50 (Histone deacetylase [3]): 0.1 µM
IC50 (Histone deacetylase [4]): 0.1 µM
Structure (SMILES): CC(=O)SCCCCC[C@H](NC(=O)[C@@H]1CCCC(=O)N1)C(=O)Nc1ccccc1
IC50 (NCI-H460): 100 nM
IC50 [2]: 130 nM
